Where a SMILES comes first, the peptide text is derived from it.
Tested on: HIV‐1NL4‐3
Test: SEAP reporter cell HIV‐1 infection assay
Type: cell-based
Details: running text on Table 1 data; compared with P6‐2
In short: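 CEMx174 indicator cells carrying SEAP under SIV LTR control, grown in RPMI 1640 with 10 % heat‑inactivated FCS, glutamine, penicillin and streptomycin. Peptides added to cells before HIV‑1 NL4‑3, which came from 293T transfection supernatant harvested at 48 h and filtered. SEAP activity in supernatant read 3 days post‑infection by commercial kit. Mean and SEM of ≥3 independent experiments; IC50 from fitted curves.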

Compound | HIV‐1 inhibitory activity, result in words
CC(=O)N[C@@H](CC(C)C)C(=O)N[C@@H](CS)C(=O)N[C@@H](CC(=O)O)C(=O)N[C@@H](CS)C(=O)N1CCC[C@H]1C(=O)N[C@@H](CC(N)=O)C(=O)NCC(=O)N1CCC[C@H]1C(=O)N[C@@H](Cc1c[nH]c2ccccc12)C(=O)N[C@H](C(=O)N[C@@H](Cc1c[nH]c2ccccc12)C(=O)N[C@@H](C)C(=O)N1CCC[C@H]1C(=O)N[C@@H](C)C(=O)N[C@@H](Cc1ccccc1)C(=O)N[C@@H](CS)C(=O)N[C@@H](CCC(N)=O)C(=O)N[C@@H](C)C(=O)N[C@H](C(=O)NCC(=O)O)C(C)C)C(C)C [P6‐2‐11] (Ac-LCDCPNGPWVWAPAFCQAVG-OH) | approximately tenfold loss
Ac-LCDCPNGPWAWVPAFCQAVG-OH (cysteine pairing not given here) [P6‐2‐9] | approximately tenfold loss

From paper PMC8248410 (Chemmedchem, 2021)
